17 molecules from ChEMBL document CHEMBL1770091, “Synthesis and biological evaluation of benzyl styrylsulfonyl derivatives as potent anticancer mitotic inhibitors” (Bioorg Med Chem Lett, 2011) can be followed below.

The subject of series [1] is T47D. The series is described as follows: Cytotoxicity against human T47D cells after 72 hrs by MTT assay. The class given is functional. Put shortly:
(§1)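 Standard 72-h MTT cytotoxicity assay, reported as GI50. Cancer lines were run alongside non-transformed MRC-5 lung fibroblasts.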
Background: Tetrazolium assays rely on reduction of a dye to a coloured formazan, in cell work by metabolically active cells.

The nature of series [2]: Cytotoxicity against human MDA468 cells after 72 hrs by MTT assay. As to conditions: MDA-MB-468, 72 h. The class given is functional. In short, it runs like this:
(§2)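 MDA-468 cells were exposed to compound for 24, 48 or 72 h and growth inhibition was read by MTT assay. GI50 is the mean ± s.d. of three independent assays.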

The next series deals with HCT-116. Description: Cytotoxicity against human HCT116 cells after 72 hrs by MTT assay. The class given is functional. As to conditions: HCT-116, 72 h. In short, it runs like this: as §1
In series [3] the test system is MCF7. Description: Cytotoxicity against human MCF7 cells after 72 hrs by MTT assay. The class given is functional. As to conditions: MCF7, 72 h. Put shortly: as §1
A short description of series [4]: Cytotoxicity against human MRC5 cells after 72 hrs by MTT assay. The class given is cell-based. In short, it runs like this: as §1
The subject of series [5] is T47D. Description: Ratio of GI50 for human MRC5 cells to GI50 for human T47D cells. Put shortly: (§3)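 Selectivity was calculated as GI50 in non-transformed MRC-5 fibroblasts divided by GI50 in each cancer line. All GI50 values came from 72-h MTT assays.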
The subject of series [6] is MRC5. The series is described as follows: Ratio of GI50 for human MRC5 cells to GI50 for human MDA468 cells. In short, it runs like this:
as §3

In series [7] the test system is MRC5. The series is described as follows: Ratio of GI50 for human MRC5 cells to GI50 for human HCT116 cells. In short, it runs like this: as §3
For series [8], the system named is MRC5. Description: Ratio of GI50 for human MRC5 cells to GI50 for human MCF7 cells. In short, it runs like this:
as §3

A short description of series [9]: Cytotoxicity against human MDA468 cells after 24 hrs by MTT assay. The conditions noted are these: MDA-MB-468, 24 h. The class given is functional. Put shortly: as §2
Series [10] can be described thus: Cytotoxicity against human MDA468 cells after 48 hrs by MTT assay. It is filed as functional. As to conditions: MDA-MB-468, 48 h. In short, it runs like this:
as §2

Series [11] is described as follows: Cell cycle arrest in human MDA468 cells assessed as accumulation at G2/M phase at 0.5 uM after 20 hrs by flow cytometry. It is filed as functional, cell-based. The conditions noted are these: MDA-MB-468. In short, it runs like this: (§4)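 Cells in exponential growth seeded at 4×10^5, incubated overnight at 37 °C in humidified 5% CO2, then exposed to compound for 20 h. Cells collected, washed once in cold PBS, resuspended in hypotonic fluorochrome solution, and analysed for cell-cycle distribution (% G2/M DNA content) by flow cytometry. Mean ± s.d. of three independent experiments; DMSO vehicle control.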
On the technique in general: A flow cytometer gives signals particle by particle.

Series [12] can be described thus: Cell cycle arrest in human MDA468 cells assessed as accumulation at G2/M phase at 1 uM after 20 hrs by flow cytometry. It is filed as functional, cell-based. As to conditions: MDA-MB-468. In short, it runs like this:
as §4

The subject of a further series is MDA-MB-468. Description: Induction of apoptosis in human MDA468 cells assessed as appearance of apoptotic bodies after 20 hrs by annexinV/propidium iodide staining. The class given is functional, cell-based. In short, it runs like this: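 After overnight culture, 4×10^5 cells per well were treated with compound at 0.5, 1 and 10 μM for 20 h. Apoptosis was measured by annexin V/PI double staining and flow analysis, scored as early (annexin V-positive) plus late (annexin V- and PI-positive) apoptotic cells. Mean ± s.d. of three independent experiments versus DMSO vehicle control.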

The subject of series [13] is MCF7. Description: Metabolic stability of the compound in human MCF7 cells at 1 uM. It is filed as ADME, cell-based. The conditions noted are these: mcf7, 1 µM.
The subject of series [14] is MRC5. Description: Metabolic stability of the compound in human MRC5 cells at 1 uM. The class given is ADME, cell-based. The conditions noted are these: mrc5, 1 µM.

Molecules are shown by their SMILES.

Broadly, the GI50 is the concentration at which growth is held to half of that of the control. The low end stands for more potent growth inhibition, the high end for less potent growth inhibition. For `COc1ccc(CS(=O)(=O)/C=C/c2ccc(OC)c(OC)c2OC)cc1[N+](=O)[O-]`, the GI50 in the series with T47D [1] is over 30 µM; in [2] it was 21.9 µM; in the series with HCT-116, 27.9 µM; in the series on MCF7 [3], over 30 µM. Moreover, the GI50 at 72 h in series [4] is over 30 µM.

In the case of `COc1cc(OC)c(/C=C/S(=O)(=O)Cc2ccc(OC)c(N)c2)c(OC)c1`, the results for the GI50 (in series [2]; in the series on HCT-116; in the series on MCF7 [3]) were 0.03 µM, under 0.01 µM and under 0.01 µM, respectively. The same molecule registered a GI50 at 72 h in [4] of 0.08 µM.

Take `COc1ccc(CS(=O)(=O)/C=C/c2c(OC)cccc2OC)cc1[N+](=O)[O-]`: the 50% growth inhibitory concentration (GI50) is over 30 µM in the series on T47D [1], 5.46 µM in [2], 10.2 µM in the series on HCT-116 and 13.7 µM with MCF7 [3]. The molecule further returned a concentration for 50% growth inhibition (GI50) at 72 h in [4] of over 30 µM.

Regarding `COc1ccc(CS(=O)(=O)CC(=O)Nc2c(C)cc(C)cc2C)cc1[N+](=O)[O-]`, the GI50 with T47D [1] was over 30 µM; in series [2] it was over 30 µM; in the series on HCT-116, 7.91 µM; with MCF7 [3], over 30 µM. The molecule also came in with a GI50 at 72 h in series [4] of 28 µM.

Turning to `COc1ccc(CS(=O)(=O)CC(=O)Nc2c(C)cc(C)cc2C)cc1N`, the GI50 (in the series on T47D [1]; in series [2]; in the series with HCT-116; in the series with MCF7 [3]) was over 30 µM throughout. Further, the GI50 at 72 h in series [4] is over 30 µM.

`COc1cc(/C=C/S(=O)(=O)Cc2ccc(OC)c(N)c2)cc(OC)c1`: the GI50 was found to be 0.53 µM in the series on T47D [1], 0.52 µM in series [2], 0.54 µM in the series with HCT-116 and 0.49 µM in the series on MCF7 [3]. In [4], this molecule returned a GI50 at 72 h of over 30 µM. Moreover, the RatioGI50 with T47D [5], in the series on MRC5 [6], in the series on MRC5 [7] and in the series with MRC5 [8] was under 80 each time.

Take `COc1ccc(OC)c(NC(=O)CS(=O)(=O)Cc2ccc(OC)c([N+](=O)[O-])c2)c1`: the GI50 (in the series on T47D [1]; in [2]; in the series on HCT-116; in the series on MCF7 [3]) was over 30 µM in each case. The GI50 at 72 h in [4] is over 30 µM.

Consider `COc1ccc(CS(=O)(=O)CC(=O)Nc2ccccc2)cc1[N+](=O)[O-]`, for which the GI50 (in the series on T47D [1]; in series [2]; in the series with HCT-116; in the series on MCF7 [3]) was over 30 µM each time. The GI50 at 72 h in series [4] is over 30 µM.

As to `COc1cc(/C=C/S(=O)(=O)Cc2ccc(OC)c([N+](=O)[O-])c2)cc(OC)c1`, the GI50 was over 30 µM with T47D [1], 16.5 µM in [2], over 30 µM in the series with HCT-116 and over 30 µM in the series with MCF7 [3]. Also, the GI50 at 72 h in [4] is over 30 µM.

For `COc1cc(OC)c(NC(=O)CS(=O)(=O)Cc2ccc(OC)c([N+](=O)[O-])c2)c(OC)c1`, the GI50 was over 30 µM with T47D [1], over 30 µM in series [2], 18.8 µM in the series on HCT-116 and over 30 µM with MCF7 [3]. Further, the GI50 at 72 h in series [4] was over 30 µM.

Take `COc1cc(OC)c(/C=C/S(=O)(=O)Cc2ccc(OC)c(NC(C)=O)c2)c(OC)c1`: the values for the GI50 in the series with HCT-116 and in the series on MCF7 [3] were 0.15 µM and 0.35 µM, respectively. In [4], halving of growth (GI50 at 72 h) required 0.81 µM.

With `COc1cc(OC)c(/C=C/[S+]([O-])Cc2ccc(OC)c(N)c2)c(OC)c1` (configuration not stated), the GI50 with T47D [1] is 0.06 µM; in [2], under 0.01 µM; with HCT-116, under 0.01 µM; in the series on MCF7 [3] it was under 0.01 µM; in series [9] it was 0.559 µM; in series [10], 0.137 µM. The same molecule had a concentration for 50% growth inhibition (GI50) at 72 h in series [4] of over 30 µM. The results for the Activity (in [11]; in [12]; in the series with MDA-MB-468) were 77%, 85% and “Dose-dependent effect”, respectively. Further, the Stability result in the series on MCF7 [13] and with MRC5 [14] was “Stable” each time.

Take `COc1cc(OC)c(/C=C/S(=O)(=O)Cc2ccc(OC)c(NCC(=O)O)c2)c(OC)c1` [RIGOSERTIB]: the GI50 with T47D [1] was under 0.01 µM; in series [2] it was 0.02 µM; in the series with HCT-116, 0.05 µM; with MCF7 [3], 0.05 µM; in series [9], 0.601 µM; in [10], 0.302 µM. The molecule also displayed a GI50 at 72 h in series [4] of 0.71 µM. Besides, the Activity in [11] is 58%; in series [12], 84%; in the series with MDA-MB-468 it was “Dose-dependent effect”. Further, the Stability result in the series with MCF7 [13] and in the series with MRC5 [14] was “Stable” throughout.

Turning to `COc1ccc(CS(=O)(=O)CC(=O)Nc2ccccc2)cc1N`, the GI50 (in the series on T47D [1]; in series [2]; in the series with HCT-116; in the series on MCF7 [3]) was over 30 µM in each case. The molecule also gave a GI50 at 72 h in series [4] of over 30 µM.

Take `COc1cc(OC)c(/C=C/S(=O)(=O)Cc2ccc(OC)c([N+](=O)[O-])c2)c(OC)c1`: the GI50 was found to be 0.66 µM with HCT-116 and 0.88 µM in the series on MCF7 [3]. In addition, it took 2.91 µM to inhibit growth in series [4] by half (GI50 at 72 h).

`COc1ccc(CS(=O)(=O)/C=C/c2ccc(OC)c(OC)c2OC)cc1N`: the GI50 is 5.9 µM in the series with T47D [1], 3.48 µM in series [2], 5.31 µM in the series with HCT-116 and 5.95 µM in the series on MCF7 [3]. In series [4], this molecule showed a GI50 at 72 h of over 30 µM.

For the molecule `COc1ccc(CS(=O)(=O)/C=C/c2c(OC)cccc2OC)cc1N`, the GI50 with T47D [1] was determined as 0.05 µM; in series [2] it was 0.06 µM; with HCT-116 it was 0.02 µM; in the series on MCF7 [3], 0.04 µM. The same molecule showed a GI50 at 72 h in series [4] of 17.1 µM. For the same molecule, the RatioGI50 in the series with T47D [5], with MRC5 [6], with MRC5 [7] and with MRC5 [8] was under 280 each time.
